ChEMBL document CHEMBL1138564, “Microwave-induced synthesis and anti-microbial activities of 7,10,11,12-tetrahydrobenzo[c]acridin-8(9H)-one derivatives” (2009)
Values after ≈ are worked out from the molar mass of the structure shown. Active and inactive are the calls of the source. The calls are words filed in the database; no cut-off is given here.

Assays:
[1] = system: Aspergillus flavus; experiment: Antimicrobial activity against Aspergillus flavus NCIM 902 at 500 ug/disk after 72 hrs by disk diffusion method; type: functional; details: NCIM 902, 72 h, read-out: DIZ
In short: (§1)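 Disc diffusion on Sabouraud's dextrose agar. 100 µl of fungal suspension at 10⁶ CFU/ml is spread on the plate. Discs carry test compounds at two loadings in DMSO; DMSO alone is the negative control. Clotrimazole disc is the positive reference. Plates are incubated at 27 °C for 72 h, and the zone of inhibition diameter is measured.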

[2] = system: Proteus vulgaris; experiment: Antimicrobial activity against Proteus vulgaris NCIM 2027 at 500 ug/disk after 24 hrs by disk diffusion method; type: functional
In short: (§2)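 Disc diffusion on Mueller–Hinton agar. 100 µl of bacterial suspension at 10⁸ CFU/ml is spread on the plate. Discs carry test compounds at two loadings, dissolved in DMSO; DMSO alone serves as negative control. Ofloxacin disc is the positive reference. Plates are incubated at 37 °C for 24 h, and the inhibition zone diameter is measured.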

[3] = system: Aspergillus flavus; experiment: Antimicrobial activity against Aspergillus flavus NCIM 902 at 1000 ug/disk after 72 hrs by disk diffusion method; type: functional; details: NCIM 902, 72 h, read-out: DIZ; in short: as §1
[4] = system: Rhodotorula mucilaginosa; experiment: Antimicrobial activity against Rhodotorula rubra NCIM 3174 after 72 hrs by serial dilution method; type: functional; details: NCIM 3174, 72 h
In short: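 MIC by broth dilution in Sabouraud's dextrose broth, run only on fungi found sensitive in the disc assay. Twofold serial dilutions were made in 1 ml broth per tube, covering 3.9 to 1000. Inoculated tubes were incubated at 27 °C for 72 h.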

[5] = system: Bacillus cereus; experiment: Antimicrobial activity against Bacillus cereus NCIM 2155 at 1000 ug/disk after 24 hrs by disk diffusion method; type: functional; in short: as §2
[6] = system: Salmonella typhimurium; experiment: Antimicrobial activity against Salmonella Typhimurium NCIM 2501 at 500 ug/disk after 24 hrs by disk diffusion method; type: functional, Salmonella enterica subsp. enterica serovar Typhimurium
In short: (§3)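 Disc diffusion. 100 µl of bacterial suspension at 10⁸ CFU/ml was spread on Mueller–Hinton agar. Discs loaded with test compound dissolved in DMSO were placed on the lawn, with a DMSO-only disc as negative control. Plates were incubated at 37 °C for 24 h, and the inhibition zone diameter was measured.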

[7] = system: Trichoderma viride; experiment: Antimicrobial activity against Trichoderma viride NCIM 1195 at 1000 ug/disk after 72 hrs by disk diffusion method; type: functional; details: NCIM 1195, 72 h, read-out: DIZ
In short: (§4)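 Fungal disc diffusion. 100 µl of suspension at 10⁶ CFU/ml was spread on Sabouraud's dextrose agar. Discs carrying test compound in DMSO were applied, with a DMSO-only disc as negative control. Plates were incubated at 27 °C for 72 h, and the zone of inhibition diameter was measured.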

[8] = system: Rhodococcus corynebacterioides; experiment: Antimicrobial activity against Corynebacterium rubrum NCIM 2252 at 1000 ug/disk after 24 hrs by disk diffusion method; type: functional; details: Rhodococcoides corynebacterioides, NCIM 2252, 24 h; read-out: DIZ; in short: as §2
[9] = system: Aspergillus parasiticus; experiment: Antimicrobial activity against Aspergillus parasiticus NCIM 904 after 72 hrs by serial dilution method; type: functional; details: NCIM 904, 72 h
In short: (§5)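 MIC by broth dilution in Sabouraud's dextrose broth, only for fungi sensitive in disc diffusion. Two-fold serial dilutions of compounds are made in 1 ml broth per tube, range 3.9 to 1000. Inoculated tubes are incubated at 27 °C for 72 h.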

[10] = system: Klebsiella aerogenes; experiment: Antimicrobial activity against Klebsiella aerogenes NCIM 2239 at 1000 ug/disk after 24 hrs by disk diffusion method; type: functional; details: NCIM 2239, 24 h, read-out: DIZ; in short: as §2
[11] = system: Rhodotorula mucilaginosa; experiment: Antimicrobial activity against Rhodotorula rubra NCIM 3174 at 500 ug/disk after 72 hrs by disk diffusion method; type: functional; details: NCIM 3174, 72 h, read-out: DIZ; in short: as §4
[12] = system: Escherichia coli; experiment: Antimicrobial activity against Escherichia coli NCIM 2065 at 1000 ug/disk after 24 hrs by disk diffusion method; type: functional; details: NCIM 2065, 24 h, read-out: DIZ; in short: as §2
[13] = system: Penicillium chrysogenum; experiment: Antimicrobial activity against Penicillium chrysogenum NCIM 707 at 1000 ug/disk after 72 hrs by disk diffusion method; type: functional; in short: as §1
[14] = system: Penicillium chrysogenum; experiment: Antimicrobial activity against Penicillium chrysogenum NCIM 707 at 500 ug/disk after 72 hrs by disk diffusion method; type: functional; in short: as §1
[15] = system: Escherichia coli; experiment: Antimicrobial activity against Escherichia coli NCIM 2065 at 500 ug/disk after 24 hrs by disk diffusion method; type: functional; details: NCIM 2065, 24 h, read-out: DIZ; in short: as §2
[16] = system: Aliivibrio fischeri; experiment: Antimicrobial activity against Vibrio fischeri NCIM 2154 at 1000 ug/disk after 24 hrs by disk diffusion method; type: functional; details: NCIM 2154, 24 h, read-out: DIZ; in short: as §3
[17] = system: Staphylococcus; experiment: Antimicrobial activity against Staphylococcus albus NCIM 2178 at 1000 ug/disk after 24 hrs by disk diffusion method; type: functional; in short: as §3
[18] = system: Lipomyces lipofer; experiment: Antimicrobial activity against Lipomyces lipofer NCIM 3252 at 1000 ug/disk after 72 hrs by disk diffusion method; type: functional; in short: as §1
[19] = system: Aspergillus parasiticus; experiment: Antimicrobial activity against Aspergillus parasiticus NCIM 904 at 1000 ug/disk after 72 hrs by disk diffusion method; type: functional; details: NCIM 904, 72 h, read-out: DIZ; in short: as §1
[20] = system: Rhodococcus corynebacterioides; experiment: Antimicrobial activity against Corynebacterium rubrum NCIM 2252 at 500 ug/disk after 24 hrs by disk diffusion method; type: functional; details: Rhodococcoides corynebacterioides, NCIM 2252, 24 h; read-out: DIZ; in short: as §2
[21] = system: Aspergillus flavus; experiment: Antimicrobial activity against Aspergillus flavus NCIM 902 after 72 hrs by serial dilution method; type: functional; details: NCIM 535, 72 h, in the assay text read “NCIM 535” for “NCIM 902”; in short: as §5
[22] = system: Salmonella typhimurium; experiment: Antimicrobial activity against Salmonella Typhimurium NCIM 2501 at 1000 ug/disk after 24 hrs by disk diffusion method; type: functional, Salmonella enterica subsp. enterica serovar Typhimurium; in short: as §3
[23] = system: Escherichia coli; experiment: Antimicrobial activity against Escherichia coli NCIM 2065 after 24 hrs by serial dilution method; type: functional; details: NCIM 2065, 24 h
In short: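 Broth dilution MIC in nutrient broth, run only for organisms found sensitive in disc diffusion. Compounds are two-fold serially diluted in 1 ml sterile broth per tube, spanning 3.9 to 1000. Inoculated tubes are incubated at 37 °C for 24 h.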

[24] = system: Rhodotorula mucilaginosa; experiment: Antimicrobial activity against Rhodotorula rubra NCIM 3174 at 1000 ug/disk after 72 hrs by disk diffusion method; type: functional; details: NCIM 3174, 72 h, read-out: DIZ; in short: as §4
[25] = system: Aliivibrio fischeri; experiment: Antimicrobial activity against Vibrio fischeri NCIM 2154 after 24 hrs by serial dilution method; type: functional; details: NCIM 2154, 24 h
[26] = system: Pseudomonas aeruginosa; experiment: Antimicrobial activity against Pseudomonas aeruginosa NCIM 2200 at 1000 ug/disk after 24 hrs by disk diffusion method; type: functional; in short: as §2
[27] = system: Bacillus subtilis; experiment: Antimicrobial activity against Bacillus subtilis NCIM 2063 at 1000 ug/disk after 24 hrs by disk diffusion method; type: functional; details: NCIM 2063, 24 h, read-out: DIZ; in short: as §2
[28] = system: Aspergillus fumigatus; experiment: Antimicrobial activity against Aspergillus fumigatus NCIM 902 at 1000 ug/disk after 72 hrs by disk diffusion method; type: functional; details: NCIM 902, 72 h, read-out: DIZ; in short: as §1
[29] = system: Bacillus subtilis; experiment: Antimicrobial activity against Bacillus subtilis NCIM 2063 at 500 ug/disk after 24 hrs by disk diffusion method; type: functional; details: NCIM 2063, 24 h, read-out: DIZ; in short: as §2
[30] = system: Klebsiella aerogenes; experiment: Antimicrobial activity against Klebsiella aerogenes NCIM 2239 at 500 ug/disk after 24 hrs by disk diffusion method; type: functional; in short: as §2
[31] = system: Staphylococcus; experiment: Antimicrobial activity against Staphylococcus albus NCIM 2178 at 500 ug/disk after 24 hrs by disk diffusion method; type: functional; in short: as §3
[32] = Salmonella enterica, NCIM 2501, 24 h, read-out: DIZ
[33] = Salmonella enterica subsp. enterica serovar Typhimurium

Row | SMILES | zone of inhibition at 500 µg/disc [1] [mm] | zone of inhibition at 1000 µg/disc [3] [mm] | MIC [4] [µg/mL] | zone of inhibition at 1000 µg/disc [7] [mm] | zone of inhibition at 1000 µg/disc [8] [mm] | MIC [9] [µg/mL] | zone of inhibition at 1000 µg/disc [10] [mm] | zone of inhibition at 500 µg/disc [11] [mm] | zone of inhibition at 1000 µg/disc [12] [mm] | diameter of the inhibition zone (DIZ) [13] | diameter of the inhibition zone (DIZ) [14] | zone of inhibition at 500 µg/disc [15] [mm] | zone of inhibition at 1000 µg/disc [16] [mm] | diameter of the inhibition zone (DIZ) [18] | zone of inhibition at 1000 µg/disc [19] [mm] | zone of inhibition at 500 µg/disc [20] [mm] | MIC [21] [µg/mL] | MIC [23] [µg/mL] | zone of inhibition at 1000 µg/disc [24] [mm] | MIC [25] [µg/mL] | further results
1 | CC1(C)CC(=O)C2=C(C1)Nc1c(ccc3ccccc13)C2c1ccc(Cl)cc1 (configuration not stated) | 7 | 8 | 15.6 (≈ 40.2 µM) | 9 | 10 | 3.9 (≈ 10.1 µM) | 11 | 9 | 9 | inactive | inactive | 7 | 9 | inactive | 17 | 7 | 125 (≈ 322 µM) | 62.5 (≈ 161 µM) | 13 | 62.5 (≈ 161 µM) | zone of inhibition at 500 µg/disc ([2]; NCIM 2027, 24 h, read-out: DIZ): 9 mm; zone of inhibition at 1000 µg/disc ([5]; NCIM 2155, 24 h, read-out: DIZ): 13 mm; zone of inhibition at 500 µg/disc [6, 32]: 9 mm; zone of inhibition at 1000 µg/disc ([17]; NCIM 2178, 24 h, read-out: DIZ): 9 mm; zone of inhibition at 1000 µg/disc [22, 32]: 11 mm; zone of inhibition at 1000 µg/disc ([26]; NCIM 2200, 24 h, read-out: DIZ): 9 mm; zone of inhibition at 1000 µg/disc [27]: 10 mm; zone of inhibition at 1000 µg/disc [28]: 8 mm; zone of inhibition at 500 µg/disc [29]: 8 mm; zone of inhibition at 500 µg/disc ([30]; NCIM 2239, 24 h, read-out: DIZ): 8 mm; zone of inhibition at 500 µg/disc ([31]; NCIM 2178, 24 h, read-out: DIZ): 7 mm
2 | O=C1CCCC2=C1C(c1cccc(Cl)c1)c1ccc3ccccc3c1N2 (configuration not stated) | 9 | 11 | 62.5 (≈ 174 µM) | 10 | 9 | 15.6 (≈ 43.4 µM) | 9 | 8 | 9 | inactive | inactive | 7 | 10 | inactive | 13 | 7 | 62.5 (≈ 174 µM) | 62.5 (≈ 174 µM) | 10 | 62.5 (≈ 174 µM) | diameter of the inhibition zone (DIZ) [2]: inactive; diameter of the inhibition zone (DIZ) [5]: inactive; diameter of the inhibition zone (DIZ) [6, 33]: inactive; diameter of the inhibition zone (DIZ) [17]: inactive; diameter of the inhibition zone (DIZ) [22, 33]: inactive; diameter of the inhibition zone (DIZ) [26]: inactive; zone of inhibition at 1000 µg/disc [27]: 11 mm; zone of inhibition at 1000 µg/disc [28]: 12 mm; zone of inhibition at 500 µg/disc [29]: 8 mm; diameter of the inhibition zone (DIZ) [30]: inactive; diameter of the inhibition zone (DIZ) [31]: inactive
